Source: ChEMBL document CHEMBL4330160, “Prenylated Indole Diterpene Alkaloids from a Mine-Soil-Derived Tolypocladium sp” (J Nat Prod, 2019)
In brackets after ≈: the same amount, converted by molar mass. Activity calls are given as the source filed them. No cut-off for these calls is given here.

Key:
Rhizoctonia solani = experiment: Antifungal activity against Rhizoctonia solani after 3 to 7 days by microbroth dilution method; format: functional, organism-based
In short: (§1)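 Microbroth dilution with fungal cultures at 10^4 mycelia fragments/mL. Test samples and ketoconazole were 1 mg/mL DMSO stocks. 180 μL culture plus 20 μL stock in the first well gave 100 μg/mL final, followed by serial dilution. Run in triplicate, incubated at 28 °C for 3−7 days, and MIC determined.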

[1] = tested on: Alternaria sp. 'fragaria'; experiment: Antifungal activity against Alternaria fragaria after 3 to 7 days by microbroth dilution method; format: functional; in short: as §1
Fusarium oxysporum = experiment: Antifungal activity against Fusarium oxysporum Schlecht after 3 to 7 days by microbroth dilution method; format: functional, organism-based; in short: as §1
Alternaria solani = experiment: Antifungal activity against Alternaria solani Sorauer after 3 to 7 days by microbroth dilution method; format: functional, organism-based; in short: as §1
Staphylococcus aureus = experiment: Antibacterial activity against Methicillin-resistant Staphylococcus aureus after 3 to 7 days by broth dilution assay; format: functional
In short: (§2)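 Modified broth dilution with bacterial suspensions at 10^6 CFU/mL. Test and ciprofloxacin control stocks were 1 mg/mL in DMSO. Serial dilution and MIC read-out followed the antifungal microdilution procedure.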

Salmonella paratyphi = experiment: Antibacterial activity against Bacterium paratyphosum after 3 to 7 days by broth dilution assay; format: functional, Salmonella enterica subsp. enterica serovar Paratyphi A; conditions: Salmonella enterica; in short: as §2
Bacillus cereus = experiment: Antibacterial activity against Bacillus cereus after 3 to 7 days by broth dilution assay; format: functional
Micrococcus luteus = experiment: Antibacterial activity against Micrococcus lysodeikticus after 3 to 7 days by broth dilution assay; format: functional
Bacillus subtilis = experiment: Antibacterial activity against Bacillus subtilis after 3 to 7 days by broth dilution assay; format: functional
Klebsiella aerogenes = experiment: Antibacterial activity against Enterobacter aerogenes after 3 to 7 days by broth dilution assay; format: functional
Alternaria alternata = experiment: Antifungal activity against Alternaria alternata after 3 to 7 days by microbroth dilution method; format: functional
In short: (§3)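 Microbroth dilution with fungal inoculum at 10^4 mycelial fragments/mL. Stock solutions were 1 mg/mL in DMSO. 20 μL stock was added to 180 μL culture, giving a top final concentration of 100 μg/mL, then serially diluted, in triplicate. Plates were held at 28 °C for 3–7 days and read for MIC; ketoconazole was the positive control.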

[2] = Antifungal activity against Cercospora personata after 3 to 7 days by microbroth dilution method; format: functional; conditions: Nothopassalora personata; in short: as §3
MDA-MB-231 = experiment: Cytotoxicity against human MDA231 cells after 48 hrs by CCK8 assay; format: functional, cell-based; conditions: MDA-MB-231, 48 h
In short: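 MDA231 cells kept in DMEM with 10% FBS at 37 °C, 5% CO2. Seeded at 10 000 cells/well and settled 16 h, then given graded concentrations for 48 h. Viability measured by CCK-8 absorbance relative to control cells, with IC50 from a sigmoidal fit; camptothecin served as the positive control.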

A549 = experiment: Cytotoxicity against human A549 cells after 48 hrs by CCK8 assay; format: functional, cell-based; conditions: A549, 48 h
In short: (§4)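 Cells grown in DMEM with 10% FBS at 37 °C, 5% CO2. Seeded at 5000 cells/well and left 16 h, then exposed to a range of concentrations in growth medium for 48 h. Viability read by CCK-8 absorbance as percent of untreated control. IC50 taken from a sigmoidal curve; camptothecin was the positive control.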

Verticillium dahliae = experiment: Antifungal activity against Verticillium dahliae Kleb after 3 to 7 days by microbroth dilution method; format: functional; in short: as §3
LN-229 = experiment: Cytotoxicity against human LN229 cells after 48 hrs by CCK8 assay; format: functional, cell-based; conditions: LN-229, 48 h; in short: as §4
Sclerotinia sclerotiorum = experiment: Antifungal activity against Sclerotinia sclerotiorum after 3 to 7 days by microbroth dilution method; format: functional; in short: as §3
MHCC97H = experiment: Cytotoxicity against human MHCC97H cells after 48 hrs by CCK8 assay; format: functional, cell-based
In short: (§5)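 Cultured in DMEM with 10% FBS at 37 °C under 5% CO2. After a 16 h attachment, cells were treated with varying concentrations for 48 h. CCK-8 absorbance was expressed as percent of control and IC50 derived by sigmoidal curve fitting; camptothecin was the positive control.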

[3] = Cytotoxicity against human MGC cells after 48 hrs by CCK8 assay; format: functional, cell-based; in short: as §4
Botrytis cinerea = experiment: Antifungal activity against Botrytis cinerea Pers. after 3 to 7 days by microbroth dilution method; format: functional; in short: as §3
LoVo = experiment: Cytotoxicity against human LoVo cells after 48 hrs by CCK8 assay; format: functional, cell-based; in short: as §5
Huh-7 = experiment: Cytotoxicity against human HuH7 cells after 48 hrs by CCK8 assay; format: functional, cell-based; conditions: Huh-7, 48 h; in short: as §4
Corynespora cassiicola = experiment: Antifungal activity against Corynespora cassiicola after 3 to 7 days by microbroth dilution method; format: functional; in short: as §3
Homo sapiens = organism: Homo sapiens; experiment: Cytotoxicity against human T1224 cells in patient-derived organoid model after 48 hrs by CCK8 assay; format: functional, cell-based
In short: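 Patient-derived HCC cells (50 000) were embedded in Matrigel, set 20 min at 37 °C, then grown 6–8 days in DMEM/F12 with B27, 0.01% BSA, 2 mM glutamine, penicillin/streptomycin, 10 ng/mL FGF basic, 50 ng/mL EGF and 50 ng/mL HGF to form organoids. Medium was changed every 2 days.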

| Structure (SMILES) | Activity (Rhizoctonia solani) | MIC [1] [µg/mL] | Activity (Fusarium oxysporum) | Activity (Alternaria solani) | MIC (Staphylococcus aureus) [µg/mL] | other results |
| --- | --- | --- | --- | --- | --- | --- |
| CC(C)=C[C@H]1O[C@H]2[C@H]3O[C@@]34[C@H](CC[C@@]3(C)[C@@]4(O)CC[C@H]4Cc5c([nH]c6cc(C[C@H](O)C(C)(C)O)ccc56)[C@@]43C)O[C@@H]2C(C)(C)O1 | Active | 6.25 to 50 (≈ 10.1 to 80.4 µM) | Active | Active |  |  |
| CC(C)(O)[C@H]1O[C@H]2CC[C@@]3(C)[C@@](O)(CC[C@H]4Cc5c([nH]c6cccc(C[C@H](O)C(C)(C)Cl)c56)[C@@]43C)[C@]23O[C@@H]3[C@@H]1O | Active | 6.25 to 50 (≈ 10.9 to 87.1 µM) | Active | Active | 50 (≈ 87.1 µM) |  |
| O=C(O)c1cn(C2CC2)c2cc(N3CCNCC3)c(F)cc2c1=O [CIPROFLOXACIN] |  |  |  |  | 1.56 (≈ 4.71 µM) | MIC (Salmonella paratyphi): 0.78 to 1.56 µg/mL (≈ 2.35 to 4.71 µM); MIC (Bacillus cereus): 0.78 µg/mL (≈ 2.35 µM); MIC (Micrococcus luteus): 0.78 to 1.56 µg/mL (≈ 2.35 to 4.71 µM); MIC (Bacillus subtilis): 0.78 to 1.56 µg/mL (≈ 2.35 to 4.71 µM); MIC (Klebsiella aerogenes): 0.78 to 1.56 µg/mL (≈ 2.35 to 4.71 µM) |
| CC(C)=CCc1cccc2[nH]c3c(c12)C[C@@H]1CC[C@]2(O)[C@](C)(CCC(=O)[C@@]24O[C@@H]4[C@@H]2O[C@H](C=C(C)C)OC(C)(C)[C@@H]2O)[C@@]31C | Active |  | Active | Active | 12.5 to 25 (≈ 20.7 to 41.4 µM) | MIC (Salmonella paratyphi): 12.5 to 25 µg/mL (≈ 20.7 to 41.4 µM); MIC (Bacillus cereus): 12.5 to 25 µg/mL (≈ 20.7 to 41.4 µM); MIC (Micrococcus luteus): 12.5 to 25 µg/mL (≈ 20.7 to 41.4 µM); MIC (Bacillus subtilis): 12.5 to 25 µg/mL (≈ 20.7 to 41.4 µM); MIC (Klebsiella aerogenes): 12.5 to 25 µg/mL (≈ 20.7 to 41.4 µM) |
| CC(C)=C[C@H]1O[C@H]2[C@H]3O[C@@]34[C@H](CC[C@@]3(C)[C@@]4(O)CC[C@H]4Cc5c([nH]c6cccc(C[C@H](O)C(C)(C)Cl)c56)[C@@]43C)O[C@@H]2C(C)(C)O1 | Active | 6.25 to 50 (≈ 9.76 to 78.1 µM) | Active | Active |  |  |
| CC(C)(O)[C@H]1O[C@H]2CC[C@@]3(C)[C@@](O)(CC[C@H]4Cc5c([nH]c6cc(C[C@H](O)C(C)(C)Cl)ccc56)[C@@]43C)[C@]23O[C@@H]3[C@@H]1O | Active | 6.25 to 50 (≈ 10.9 to 87.1 µM) | Active | Active |  |  |
| CC(C)=CCc1cccc2[nH]c3c(c12)C[C@@H]1CC[C@@]2(O)[C@@]45O[C@@H]4[C@H](O)[C@@H](C(C)(C)O)O[C@H]5CC[C@]2(C)[C@@]31C | Active | 6.25 to 50 (≈ 12 to 95.8 µM) | Active | Active | 12.5 (≈ 24 µM) | MIC (Alternaria alternata): 6.25 to 25 µg/mL (≈ 12 to 47.9 µM); MIC [2]: 6.25 to 25 µg/mL (≈ 12 to 47.9 µM); IC50 (MDA-MB-231): 16.3 to 37.8 µM; MIC (Bacillus cereus): 25 µg/mL (≈ 47.9 µM); IC50 (A549): 16.3 to 37.8 µM; MIC (Verticillium dahliae): 6.25 to 25 µg/mL (≈ 12 to 47.9 µM); IC50 (LN-229): 16.3 to 37.8 µM; MIC (Sclerotinia sclerotiorum): 6.25 to 25 µg/mL (≈ 12 to 47.9 µM); IC50 (MHCC97H): 16.3 to 37.8 µM; IC50 [3]: 16.3 to 37.8 µM; MIC (Botrytis cinerea): 6.25 to 25 µg/mL (≈ 12 to 47.9 µM); IC50 (LoVo): 16.3 to 37.8 µM; IC50 (Huh-7): 16.3 to 37.8 µM; MIC (Corynespora cassiicola): 6.25 to 25 µg/mL (≈ 12 to 47.9 µM); Activity (Homo sapiens): Active |
| CC(=O)N1CCN(c2ccc(OCC3COC(Cn4ccnc4)(c4ccc(Cl)cc4Cl)O3)cc2)CC1 (configuration not stated) [KETOCONAZOLE] |  | 0.78 (≈ 1.47 µM) |  |  |  | MIC (Alternaria alternata): 0.78 to 1.56 µg/mL (≈ 1.47 to 2.94 µM); MIC [2]: 0.78 to 1.56 µg/mL (≈ 1.47 to 2.94 µM); MIC (Verticillium dahliae): 0.78 to 1.56 µg/mL (≈ 1.47 to 2.94 µM); MIC (Sclerotinia sclerotiorum): 0.78 to 1.56 µg/mL (≈ 1.47 to 2.94 µM); MIC (Botrytis cinerea): 0.78 to 1.56 µg/mL (≈ 1.47 to 2.94 µM); MIC (Corynespora cassiicola): 0.78 to 1.56 µg/mL (≈ 1.47 to 2.94 µM) |
| COC(C)(C)[C@@H](O)Cc1cccc2[nH]c3c(c12)C[C@@H]1CC[C@@]2(O)[C@@]45O[C@@H]4[C@H](O)[C@@H](C(C)(C)O)O[C@H]5CC[C@]2(C)[C@@]31C | Active | 6.25 to 50 (≈ 11 to 87.8 µM) | Active | Active |  |  |
| CC(C)(O)[C@@H](O)Cc1cccc2[nH]c3c(c12)C[C@@H]1CC[C@@]2(O)[C@@]45O[C@@H]4[C@@H]4O[C@H]([C@H]6OC6(C)C)OC(C)(C)[C@H]4O[C@H]5CC[C@]2(C)[C@@]31C | Active | 6.25 to 50 (≈ 9.8 to 78.4 µM) | Active | Active |  |  |
| CC(C)(Cl)[C@H](O)Cc1ccc2c3c([nH]c2c1)[C@@]1(C)[C@@H](CC[C@@]2(O)[C@@]45O[C@@H]4[C@@H]4O[C@H]([C@H]6OC6(C)C)OC(C)(C)[C@H]4O[C@H]5CC[C@@]21C)C3 | Active | 6.25 to 50 (≈ 9.52 to 76.2 µM) | Active | Active |  |  |
| CC(C)=C[C@H]1O[C@H]2[C@H]3O[C@@]34[C@H](CC[C@@]3(C)[C@@]4(O)CC[C@H]4Cc5c([nH]c6cccc(C[C@H](O)C(C)(C)O)c56)[C@@]43C)O[C@@H]2C(C)(C)O1 | Active | 6.25 to 50 (≈ 10.1 to 80.4 µM) | Active | Active |  |  |
| CC[C@@]1(O)C(=O)OCc2c1cc1n(c2=O)Cc2cc3ccccc3nc2-1 [CAMPTOTHECIN] |  |  |  |  |  | IC50 (MDA-MB-231): 0.00032 to 0.0318 µM; IC50 (A549): 0.00032 to 0.0318 µM; IC50 (LN-229): 0.00032 to 0.0318 µM; IC50 (MHCC97H): 0.00032 to 0.0318 µM; IC50 [3]: 0.00032 to 0.0318 µM; IC50 (LoVo): 0.00032 to 0.0318 µM; IC50 (Huh-7): 0.00032 to 0.0318 µM |
